From ChEMBL document CHEMBL1127027, “Synthesis and structure-activity relationships of naphthalene-substituted derivatives of the allylamine antimycotic terbinafine” (1993) come the findings set out here.

The test system of assay [1] is Aspergillus fumigatus. Description: Tested in vitro for minimum inhibitory concentration against Aspergillus fumigatus. Type of assay: functional. Put shortly: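 Broth macrodilution in glass tubes with Sabouraud's dextrose broth (pH 6.5). Compounds were dissolved in DMSO and serially diluted in medium. Inoculum was filamentous fungus harvested by spatula from Kimmig agar cultures grown 21 days at 30 °C. Tubes were incubated 72 h at 30 °C. MIC was the lowest concentration with no macroscopically visible growth.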

Assay [2] relates to Candida parapsilosis. The assay is described as follows: Tested in vitro for minimum inhibitory concentration against Candida parapsilosis 39. The settings on record: Lodderomyces parapsilosis. Type of assay: functional. In a few lines:
(§1)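 Yeasts were tested by tube dilution in malt extract broth (pH 4.8), with DMSO-dissolved compounds serially diluted in the broth. Blastospores came from yeast nitrogen base cultures shaken at 37 °C for about 30 h. After 48 h at 30 °C, MIC was read as the lowest concentration without macroscopic growth.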

Assay [3] has as its system Candida albicans. Description: Tested in vitro for minimum inhibitory concentration against Candida albicans 124. Type of assay: functional. Put shortly: as §1
Assay [4] has as its system Candida albicans. Description: Tested in vitro for minimum inhibitory concentration against Candida albicans 9. Type of assay: functional. Put shortly: as §1
In assay [5] the test system is Sporothrix schenckii. Description: Tested in vitro for minimum inhibitory concentration against Sporothrix schenck ii. Type of assay: functional. Put shortly: (§2)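 Glass-tube serial dilution in Sabouraud's dextrose broth (pH 6.5), with compounds dissolved in DMSO and diluted in medium. Mycelial inoculum was scraped from 21-day Kimmig agar cultures grown at 30 °C. Incubation was 7 days at 30 °C. MIC was the lowest concentration giving no macroscopically detectable growth.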

Assay [6] has as its system Trichophyton benhamiae. The assay is described as follows: Tested in vitro for minimum inhibitory concentration against Trichophyton mentagrophytes. Type of assay: functional, Arthroderma benhamiae. In a few lines:
as §2

Assay [7] concerns Microsporum canis. Description: Tested in vitro for minimum inhibitory concentration against Microsporum canis. It counts as functional. Put shortly:
as §2

One may read the MIC as the lowest concentration found to suppress growth. Higher therefore signals a need for much substance.

Converted amounts (≈) assume the structure as drawn.

Take `CN(C/C=C/C#CC(C)(C)C)Cc1cccc2ccc(F)cc12`: the MIC in assay [1] stood at 0.4 µg/mL (≈ 1.29 µM); in assay [2], 0.4 µg/mL (≈ 1.29 µM); in assay [3] it was 12.5 µg/mL (≈ 40.4 µM); in assay [4], 3.13 µg/mL (≈ 10.1 µM); in assay [5], 0.4 µg/mL (≈ 1.29 µM); in assay [6], 6 ng/mL (≈ 0.0194 µM). Further, inhibition of growth in assay [7] (MIC) required 0.006 µg/mL (≈ 0.0194 µM).
In the case of `CN(C/C=C/C#CC(C)(C)C)Cc1cc(C#N)cc2ccccc12`, the MIC in assay [1] was above 200 µg/mL; in assay [2], 0.4 µg/mL (≈ 1.26 µM); in assay [3], above 200 µg/mL; in assay [4] it was above 200 µg/mL; in assay [5] it was above 200 µg/mL; in assay [6] it was 50 ng/mL (≈ 0.158 µM). In assay [7], this molecule registered an MIC of 0.05 µg/mL (≈ 0.158 µM).
With `CN(C/C=C/C#CC(C)(C)C)Cc1cccc2c(F)cc(F)cc12`, the MIC was found to be 0.1 µg/mL (≈ 0.305 µM) in assay [1]; 0.1 µg/mL (≈ 0.305 µM) in assay [2]; 1.56 µg/mL (≈ 4.76 µM) in assay [3]; 0.8 µg/mL (≈ 2.44 µM) in assay [4]; 0.1 µg/mL (≈ 0.305 µM) in assay [5]; 3 ng/mL (≈ 0.00916 µM) in assay [6]. This molecule showed a minimum inhibitory concentration (MIC) in assay [7] of 0.003 µg/mL (≈ 0.00916 µM).
Turning to `CN(C/C=C/C#CC(C)(C)C)Cc1cccc2c(Cl)cccc12`, the MIC in assay [1] was 0.1 µg/mL (≈ 0.307 µM); in assay [2], 0.2 µg/mL (≈ 0.614 µM); in assay [3] it was 1.56 µg/mL (≈ 4.79 µM); in assay [4] it was 0.8 µg/mL (≈ 2.45 µM); in assay [5], 0.4 µg/mL (≈ 1.23 µM); in assay [6], 3 ng/mL (≈ 0.00921 µM). In addition, inhibition of growth in assay [7] (MIC) required 0.006 µg/mL (≈ 0.0184 µM).
With `CN(C/C=C/C#CC(C)(C)C)Cc1cccc2c(Cl)csc12`, the MIC in assay [1] was found to be 0.1 µg/mL (≈ 0.301 µM); in assay [2], 0.1 µg/mL (≈ 0.301 µM); in assay [3], 0.8 µg/mL (≈ 2.41 µM); in assay [4] it was 0.4 µg/mL (≈ 1.21 µM); in assay [5] it was 0.2 µg/mL (≈ 0.603 µM); in assay [6], 1.5 ng/mL (≈ 0.00452 µM). In assay [7], this molecule returned an MIC of 0.003 µg/mL (≈ 0.00904 µM).
Take `CN(C/C=C/C#CC(C)(C)C)Cc1ccc(F)c2ccccc12`: the MIC in assay [1] was 3.13 µg/mL (≈ 10.1 µM); in assay [2] it was 0.8 µg/mL (≈ 2.59 µM); in assay [3] it was 25 µg/mL (≈ 80.8 µM); in assay [4], 12.5 µg/mL (≈ 40.4 µM); in assay [5] it was 0.4 µg/mL (≈ 1.29 µM); in assay [6], 10 ng/mL (≈ 0.0323 µM). The MIC in assay [7] is 0.01 µg/mL (≈ 0.0323 µM).
In the case of `CN(C/C=C/C#CC(C)(C)C)Cc1cccc2c(Br)cccc12`, the MIC turned out to be 1.56 µg/mL (≈ 4.21 µM) in assay [1]; 0.8 µg/mL (≈ 2.16 µM) in assay [2]; 3.13 µg/mL (≈ 8.45 µM) in assay [3]; 1.56 µg/mL (≈ 4.21 µM) in assay [4]; 0.1 µg/mL (≈ 0.27 µM) in assay [5]; 6 ng/mL (≈ 0.0162 µM) in assay [6]. The molecule further had an MIC in assay [7] of 0.01 µg/mL (≈ 0.027 µM).
Take `CN(C/C=C/C#CC(C)(C)C)Cc1cccc2c(F)cccc12`: the minimal inhibitory concentration (MIC) came out at 0.1 µg/mL (≈ 0.323 µM) in assay [1]; 0.2 µg/mL (≈ 0.646 µM) in assay [2]; 3.13 µg/mL (≈ 10.1 µM) in assay [3]; 1.56 µg/mL (≈ 5.04 µM) in assay [4]; 0.2 µg/mL (≈ 0.646 µM) in assay [5]; 6 ng/mL (≈ 0.0194 µM) in assay [6]. Further, 0.006 µg/mL (≈ 0.0194 µM) was the least that counted as inhibitory in assay [7] (MIC).
Take `Cc1cc(CN(C)C/C=C/C#CC(C)(C)C)c2ccccc2c1`: the MIC was determined as 3.13 µg/mL (≈ 10.2 µM) in assay [1]; 1.56 µg/mL (≈ 5.11 µM) in assay [2]; 50 µg/mL (≈ 164 µM) in assay [3]; 50 µg/mL (≈ 164 µM) in assay [4]; 0.2 µg/mL (≈ 0.655 µM) in assay [5]; 10 ng/mL (≈ 0.0327 µM) in assay [6]. Also, the lowest concentration to inhibit growth in assay [7] (MIC) was 0.02 µg/mL (≈ 0.0655 µM).
As to `CN(C/C=C/C#CC(C)(C)C)Cc1cc(F)cc2ccccc12`, the MIC is 0.8 µg/mL (≈ 2.59 µM) in assay [1]; 0.2 µg/mL (≈ 0.646 µM) in assay [2]; 6.25 µg/mL (≈ 20.2 µM) in assay [3]; 0.8 µg/mL (≈ 2.59 µM) in assay [4]; 0.2 µg/mL (≈ 0.646 µM) in assay [5]; 6 ng/mL (≈ 0.0194 µM) in assay [6]. Also, the MIC in assay [7] was 0.006 µg/mL (≈ 0.0194 µM).
Consider `CN(C/C=C/C#CC(C)(C)C)Cc1cccc2c(C#N)cccc12`, for which the MIC in assay [1] is above 200 µg/mL; in assay [2], 3.13 µg/mL (≈ 9.89 µM); in assay [3], above 200 µg/mL; in assay [4] it was above 200 µg/mL; in assay [5], 6.25 µg/mL (≈ 19.8 µM); in assay [6], 200 ng/mL (≈ 0.632 µM). In addition, the MIC in assay [7] amounted to 0.4 µg/mL (≈ 1.26 µM).
In the case of `Cc1ccc2cccc(CN(C)C/C=C/C#CC(C)(C)C)c2c1`, the MIC in assay [1] came to 1.56 µg/mL (≈ 5.11 µM); in assay [2], 0.8 µg/mL (≈ 2.62 µM); in assay [3] it was 50 µg/mL (≈ 164 µM); in assay [4], 25 µg/mL (≈ 81.8 µM); in assay [5], 0.4 µg/mL (≈ 1.31 µM); in assay [6], 10 ng/mL (≈ 0.0327 µM). In assay [7], the MIC stood at 0.05 µg/mL (≈ 0.164 µM).
On to `CN(C/C=C/C#CC(C)(C)C)Cc1ccc(C#N)c2ccccc12`, for which the minimal inhibitory concentration (MIC) in assay [1] was above 200 µg/mL; in assay [2], 12.5 µg/mL (≈ 39.5 µM); in assay [3], above 200 µg/mL; in assay [4] it was above 200 µg/mL; in assay [5] it was above 200 µg/mL; in assay [6], 200 ng/mL (≈ 0.632 µM). Besides, in assay [7], 0.1 µg/mL (≈ 0.316 µM) was the least that counted as inhibitory (MIC).
On to `Cc1ccc2c(CN(C)C/C=C/C#CC(C)(C)C)cccc2c1`, for which the MIC is above 200 µg/mL in assay [1]; 0.8 µg/mL (≈ 2.62 µM) in assay [2]; 25 µg/mL (≈ 81.8 µM) in assay [3]; 12.5 µg/mL (≈ 40.9 µM) in assay [4]; 0.4 µg/mL (≈ 1.31 µM) in assay [5]; 10 ng/mL (≈ 0.0327 µM) in assay [6]. In assay [7], this molecule yielded an MIC of 0.05 µg/mL (≈ 0.164 µM).
Turning to `Cc1ccc(CN(C)C/C=C/C#CC(C)(C)C)c2ccccc12`, the minimal inhibitory concentration (MIC) in assay [1] is above 200 µg/mL; in assay [2] it was 3.13 µg/mL (≈ 10.2 µM); in assay [3], 50 µg/mL (≈ 164 µM); in assay [4] it was 25 µg/mL (≈ 81.8 µM); in assay [5], 0.8 µg/mL (≈ 2.62 µM); in assay [6], 20 ng/mL (≈ 0.0655 µM). This molecule yielded an MIC in assay [7] of 0.05 µg/mL (≈ 0.164 µM).
Consider `CN(C/C=C/C#CC(C)(C)C)Cc1cccc2ccc(Cl)cc12`, for which the MIC in assay [1] was 1.56 µg/mL (≈ 4.79 µM); in assay [2], 0.4 µg/mL (≈ 1.23 µM); in assay [3] it was 12.5 µg/mL (≈ 38.4 µM); in assay [4], 3.13 µg/mL (≈ 9.6 µM); in assay [5], 0.4 µg/mL (≈ 1.23 µM); in assay [6], 20 ng/mL (≈ 0.0614 µM). The same molecule showed a minimal inhibitory concentration (MIC) in assay [7] of 0.02 µg/mL (≈ 0.0614 µM).
As for `Cc1cccc2c(CN(C)C/C=C/C#CC(C)(C)C)cccc12`, the MIC in assay [1] came out at 0.8 µg/mL (≈ 2.62 µM); in assay [2], 1.56 µg/mL (≈ 5.11 µM); in assay [3], 12.5 µg/mL (≈ 40.9 µM); in assay [4], 6.25 µg/mL (≈ 20.5 µM); in assay [5], 0.4 µg/mL (≈ 1.31 µM); in assay [6], 6 ng/mL (≈ 0.0196 µM). For the same molecule, in assay [7], inhibition of growth (MIC) required 0.02 µg/mL (≈ 0.0655 µM).
With `CN(C/C=C/C#CC(C)(C)C)Cc1cccc2cc(F)ccc12`, the MIC in assay [1] came out at 6.25 µg/mL (≈ 20.2 µM); in assay [2] it was 1.56 µg/mL (≈ 5.04 µM); in assay [3] it was 25 µg/mL (≈ 80.8 µM); in assay [4], 6.25 µg/mL (≈ 20.2 µM); in assay [5], 0.8 µg/mL (≈ 2.59 µM); in assay [6] it was 6 ng/mL (≈ 0.0194 µM). Besides, in assay [7], the MIC stood at 0.006 µg/mL (≈ 0.0194 µM).
For the molecule `CN(C/C=C/C#CC(C)(C)C)Cc1cccc2ccccc12` [TERBINAFINE], the minimum inhibitory concentration (MIC) in assay [1] came out at 0.8 µg/mL (≈ 2.75 µM); in assay [2], 0.8 µg/mL (≈ 2.75 µM); in assay [3] it was 25 µg/mL (≈ 85.8 µM); in assay [4] it was 6.25 µg/mL (≈ 21.4 µM); in assay [5] it was 0.4 µg/mL (≈ 1.37 µM); in assay [6], 3 ng/mL (≈ 0.0103 µM). Moreover, the MIC in assay [7] was 0.006 µg/mL (≈ 0.0206 µM).
